Measured values as given in ChEMBL document CHEMBL1177688, “Synthesis of novel pyrazolic analogues of chalcones and their 3-aryl-4-(3-aryl-4,5-dihydro-1H-pyrazol-5-yl)-1-phenyl-1H-pyrazole derivatives as potential antitumor agents” (2010).

What was measured:
Assay type in all cases: functional
A549 = assay: Antiproliferative activity against human A549 cells after 48 hrs by SRB assay; settings: A549, 48 h, read-out: LC50 (the source's name)
Method in brief: (§1)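 NCI 60-cell-line human tumour panel, secondary five-dose screen. Compounds tested at 100, 10, 1.0, 0.1 and 0.01 µM with 48 h continuous exposure. Cell growth was estimated by sulforhodamine B protein staining. GI50 is the concentration giving a 50% reduction in net protein increase relative to untreated control cells over the incubation. TGI and LC50 were also derived.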

HCT-15 = assay: Antiproliferative activity against human HCT15 cells after 48 hrs by SRB assay; settings: HCT-15, 48 h; for CC50: read-out: LC50 (the source's name); method in brief: as §1
KM12 = assay: Antiproliferative activity against human KM12 cells after 48 hrs by SRB assay; settings: KM12, 48 h, read-out: LC50 (the source's name); method in brief: as §1
SW-620 = assay: Antiproliferative activity against human SW620 cells after 48 hrs by SRB assay; settings: SW-620, 48 h; method in brief: as §1
SF-295 = assay: Antiproliferative activity against human SF295 cells after 48 hrs by SRB assay; settings: SF-295, 48 h; for CC50: read-out: LC50 (the source's name); method in brief: as §1
SNB-19 = assay: Antiproliferative activity against human SNB19 cells after 48 hrs by SRB assay; settings: SNB-19, 48 h; for CC50: read-out: LC50 (the source's name); method in brief: as §1
IGROV-1 = assay: Antiproliferative activity against human IGROV1 cells after 48 hrs by SRB assay; settings: IGROV-1, 48 h; for CC50: read-out: LC50 (the source's name); method in brief: as §1
OVCAR-4 = assay: Antiproliferative activity against human OVCAR4 cells after 48 hrs by SRB assay; settings: OVCAR-4, 48 h, read-out: LC50 (the source's name); method in brief: as §1
PC-3 = assay: Antiproliferative activity against human PC3 cells after 48 hrs by SRB assay; settings: PC-3, 48 h; method in brief: as §1
MDA-MB-231 = assay: Antiproliferative activity against human MDA-MB-231 cells after 48 hrs by SRB assay; settings: MDA-MB-231, 48 h
Method in brief: (§2)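 NCI 60-cell human tumour line panel. Continuous 48 h drug exposure at five concentrations (100, 10, 1.0, 0.1, 0.01 µM). Cell growth estimated by sulforhodamine B protein staining. GI50 = concentration giving 50% reduction in net protein increase versus control cells over the incubation. LC50 = molar concentration killing 50% of cells.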

BT-549 = assay: Antiproliferative activity against human BT549 cells after 48 hrs by SRB assay; settings: BT-549, 48 h; for CC50: read-out: LC50 (the source's name); method in brief: as §1
T47D = assay: Antiproliferative activity against human T47D cells after 48 hrs by SRB assay; method in brief: as §2
MDA-MB-468 = assay: Antiproliferative activity against human MDA-MB-468 cells after 48 hrs by SRB assay; settings: MDA-MB-468, 48 h; for CC50: read-out: LC50 (the source's name); method in brief: as §1
Hs-578T = assay: Antiproliferative activity against human Hs 578T cells after 48 hrs by SRB assay; settings: read-out: LC50 (the source's name); method in brief: as §1
CCRF-CEM = assay: Antiproliferative activity against human CCRF-CEM cells after 48 hrs by SRB assay; settings: read-out: LC50 (the source's name); method in brief: as §1
HL-60 = assay: Antiproliferative activity against human HL-60(TB) cells after 48 hrs by SRB assay; settings: HL-60, 48 h; method in brief: as §1
K562 = assay: Antiproliferative activity against human K562 cells after 48 hrs by SRB assay; settings: K562, 48 h; method in brief: as §1
MOLT-4 = assay: Antiproliferative activity against human MOLT4 cells after 48 hrs by SRB assay; settings: MOLT-4, 48 h; method in brief: as §1
HOP-62 = assay: Antiproliferative activity against human HOP62 cells after 48 hrs by SRB assay; settings: HOP-62, 48 h; method in brief: as §1
OVCAR-3 = assay: Antiproliferative activity against human OVCAR-3 cells after 48 hrs by SRB assay; settings: OVCAR-3, 48 h; method in brief: as §1
786-0 = assay: Antiproliferative activity against human 786-0 cells after 48 hrs by SRB assay; settings: 786-0, 48 h; method in brief: as §1
[1] = read-out: LC50 (the source's name)

`COc1ccc(C2=NN(C(C)=O)C(c3cn(-c4ccccc4)nc3-c3ccc(Cl)cc3)C2)cc1` (stereo not drawn) was tested, and the CC50 (A549) was > 100 µM, the GI50 (HCT-15) was 3.09 µM and the CC50 (HCT-15) was > 100 µM. For the same compound, the CC50 (KM12) was > 100 µM, the GI50 (SW-620) was 3.48 µM and the CC50 (SW-620; [1]) was > 100 µM. For the same compound, the GI50 (SF-295) was 2.48 µM, the CC50 (SF-295) was > 100 µM and the CC50 (SNB-19) was > 100 µM. For the same compound, the CC50 (IGROV-1) was > 100 µM, the CC50 (OVCAR-4) was > 100 µM and the GI50 (PC-3) was 2.35 µM. For the same compound, the CC50 (PC-3; [1]) was > 100 µM, the GI50 (MDA-MB-231) was 1.88 µM and the CC50 (BT-549) was > 100 µM. For the same compound, the GI50 (T47D) was 1.9 µM, the CC50 (MDA-MB-468) was > 100 µM and the CC50 (Hs-578T) was > 100 µM.
For `O=C(/C=C/c1cn(-c2ccccc2)nc1-c1ccc([N+](=O)[O-])cc1)c1ccc(Cl)cc1`, the CC50 (CCRF-CEM) was > 100 µM, the GI50 (HL-60) was > 100 µM and the CC50 (HL-60; [1]) was > 100 µM. For the same compound, the GI50 (K562) was 0.09 µM, the CC50 (K562; [1]) was > 100 µM and the GI50 (MOLT-4) was 0.87 µM. For the same compound, the CC50 (MOLT-4; [1]) was > 100 µM, the GI50 (HOP-62) was 26 µM and the CC50 (HOP-62; [1]) was > 100 µM. For the same compound, the CC50 (A549) was > 100 µM, the CC50 (HCT-15) was > 100 µM and the CC50 (KM12) was > 100 µM. The GI50 (SF-295) was 2.32 µM, the CC50 (SF-295) was 74.1 µM and the GI50 (SNB-19) was 4.9 µM. The CC50 (SNB-19) was > 100 µM, the GI50 (IGROV-1) was 3.54 µM and the CC50 (IGROV-1) was > 100 µM. The GI50 (OVCAR-3) was 1.96 µM, the CC50 (OVCAR-3; [1]) was > 100 µM and the GI50 (786-0) was 3.94 µM. The CC50 (786-0; [1]) was > 100 µM, the GI50 (MDA-MB-231) was 2.45 µM and the CC50 (MDA-MB-231; [1]) was > 100 µM. For the same compound, the GI50 (BT-549) was 2.25 µM, the CC50 (BT-549) was > 100 µM and the GI50 (T47D) was 1.12 µM. The CC50 (T47D; [1]) was > 100 µM, the GI50 (MDA-MB-468) was 2.91 µM and the CC50 (MDA-MB-468) was > 100 µM.
